{
  "source": "paper PMC3079198",
  "about": "(Journal of the American Chemical Society, 2011)",
  "key": {"[1]": {"test_system": "H460 cells with wild type p53", "test": "Caspase-Glo 3/7 assay in H460 cells", "assay_type": "cell-based, human", "settings": "20 μM, 24 h", "how_it_was_run": "(§1)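 Human lung cancer cells, H460 (wild-type p53) and H1299 (p53 deleted), were exposed for 24 h to test compound at 20 μM. Controls were DMSO, a negative-control compound (20 μM) and a known MDM2 inhibitor as positive control (20 μM). Caspase 3/7 activity was then measured with the Caspase-Glo 3/7 assay kit.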"}, "[2]": {"test_system": "H1299 cells with deleted p53", "test": "Caspase-Glo 3/7 assay in H1299 cells", "assay_type": "cell-based, human", "settings": "20 μM, 24 h", "how_it_was_run": "as §1"}},
  "data": [
    {"smiles": "CC(C)(C)C[C@H]1N[C@@H](C(=O)NCCN2CCOCC2)[C@H](c2cccc(Cl)c2F)[C@@]12C(=O)Nc1cc(Cl)ccc12", "note": "[MI-63]", "values": [
      {"measurement": "induction of caspase 3/7 activity", "setting": "[1]", "value": "~5", "unit": "fold"},
      {"measurement": "effect on caspase 3/7 activity", "setting": "[2]", "value": "no effect"}
    ]}
  ]
}
